SF-1 act: activators of human nuclear receptor SF-1; CHO-K1 Gal4-SF-1 LBD luciferase reporter; % increase over DMSO SF-1-specific signal; activation, % at 10 µM; actives 1.9% (n = 65,000);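 active = activation above the mean activation of all tested compounds plus 3 SD, cut at about 50% in these data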
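Compound – one dose, 10 µM compound, 1% DMSO · Test system – transient Gal4-SF-1 LBD reporter, CHO-K1 · Input – 4,000 cells in each well · Read-out basis – percent activation relative to DMSO median and mock-transfected background · Replicates – single measurement per compound · Technique – steady-glow luciferase luminescence, read after 15 min reagent incubation · Timing – 20 h compound treatment, 37 °C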
Candida biofilm: kills Candida albicans biofilms; AID 834; C. albicans biofilm + clotrimazole, Alamar Blue; actives 0.14% (n = 85,000); inhibition, % at 6 µM;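 active = inhibition above 20%; inactive = inhibition below 20%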;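 also: preformed 24 hr biofilms exposed to compound for 48 hr; 0% = biofilm without compound and 100% = blank killed by clotrimazole plus chlorhexidine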
CD11b adhes inh: CD11b/CD18-fibrinogen binding inhibition; P05107+P11215; K562 CD11b/CD18 adhesion to fibrinogen, ATPlite luminescence; Mn2+ added to activate the integrin; inhibition, % at 10 µM; actives 0.54% (n = 93,000); AID 1497;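 active = primary inhibition of 50% or more at 10 µM, then 40% or more on retest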
Target sequence (P05107 whole entry, looked up, other chains not shown): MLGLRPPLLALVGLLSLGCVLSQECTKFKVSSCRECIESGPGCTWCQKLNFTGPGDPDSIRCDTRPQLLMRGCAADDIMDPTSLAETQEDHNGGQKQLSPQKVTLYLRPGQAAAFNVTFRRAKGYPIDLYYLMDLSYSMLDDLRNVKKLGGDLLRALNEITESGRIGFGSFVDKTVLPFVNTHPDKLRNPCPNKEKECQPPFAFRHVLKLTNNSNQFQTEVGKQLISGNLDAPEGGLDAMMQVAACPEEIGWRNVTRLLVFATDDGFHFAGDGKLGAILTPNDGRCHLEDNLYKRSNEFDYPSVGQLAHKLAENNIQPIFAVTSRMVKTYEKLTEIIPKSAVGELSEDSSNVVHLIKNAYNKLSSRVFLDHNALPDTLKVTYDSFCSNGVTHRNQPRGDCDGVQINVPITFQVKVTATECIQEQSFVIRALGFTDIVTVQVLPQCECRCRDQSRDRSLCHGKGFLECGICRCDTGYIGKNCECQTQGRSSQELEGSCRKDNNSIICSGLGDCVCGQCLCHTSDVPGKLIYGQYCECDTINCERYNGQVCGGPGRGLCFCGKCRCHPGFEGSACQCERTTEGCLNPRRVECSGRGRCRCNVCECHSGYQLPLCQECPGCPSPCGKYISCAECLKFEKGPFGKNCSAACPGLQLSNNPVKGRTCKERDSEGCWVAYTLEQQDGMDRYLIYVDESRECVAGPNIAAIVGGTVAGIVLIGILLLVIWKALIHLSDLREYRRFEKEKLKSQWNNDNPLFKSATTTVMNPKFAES
RORa activator: activators of human nuclear receptor RORA; P35398; CHO-K1 Gal4-RORA LBD luciferase reporter, luminescence; percent increase over mock-subtracted basal signal; activation, % at 10 µM; AID 560; actives 1.5% (n = 65,000);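 active = activation above the mean of all tested compounds plus 3 SD, cut at about 49% in these data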;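 also: 0% = DMSO-treated RORA cells and 100% = added signal equal to DMSO minus mock-transfected cells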
MT1-MMP txn act: activates MT1-MMP transcription | HT1080 MT1-MMP promoter luciferase reporter, luminescence, overnight; active compounds read high | activation factor at 10 µM | actives 0.16% (n = 86,000);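 active = activation factor of at least 2 for MT1-MMP transcription at 10 µM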
CD11b adhes enh: enhancers of human CD11b/CD18 binding to fibrinogen. P05107+P11215. K562 CD11b/CD18 adhesion to fibrinogen, ATPlite luminescence. activation, % at 10 µM. actives 0.07% (n = 93,000);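 active = 10 µM primary screen giving 50% or more activity, confirmed by 40% or more on retest at that dose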
* marks the source's active call; other numbers are inactive results; x = not tested or not shown. An excerpt weighted towards active compounds, which were near 2.2% of everything screened.

SMILES	SF-1 act	Candida biofilm	CD11b adhes inh	RORa activator	MT1-MMP txn act	CD11b adhes enh
COC(=O)c1ccc(C23CC2(C(NP(=O)(c2ccccc2)c2ccccc2)c2ccccc2)C3)cc1 (stereo not given)	x	x	x	x	1.2	x
Cc1csc(NC(=O)c2ccoc2C)n1	56*	7	0	38	1.5	-4
COc1cccc(-c2nc3ccccc3c(=O)o2)c1	x	5	-36	x	1.1	-1
CCCCCCCC(=O)NNC(=O)CC(=O)Nc1ccccc1C(=O)O	x	x	-1	x	x	-1
CNC(=O)NC(=O)C(C)OC(=O)c1cc2c(s1)CCCCC2 (stereo not given)	x	x	5	x	x	0
COC(=O)N1C2(C=CC1(C)C(=O)NCc1ccccn1)CCCCC2 (stereo not given)	x	x	x	x	1.1	x
Cc1cccc(-c2nnc(-c3ccccc3)o2)c1	60*	6	3	46	1.5	-3
CC(C)C1Cc2c(sc3[nH]c(=S)n(Cc4ccccc4)c(=O)c23)CO1 (stereo not given)	x	1	53*	x	1.1	-6
c1cnc(SCCOc2ccc3c(c2)CCC3)nc1	x	46*	21	x	1.5	-1
O=C(c1ccccc1)c1nc2ccccc2n(CCCn2c(=O)c(C(=O)c3ccccc3)nc3ccccc32)c1=O	x	15	-10	x	1.2	132*
Clc1ccc(-c2nnc(-c3ccccc3Cl)o2)cc1	19	7	-1	86*	1.5	-5
O=[N+]([O-])c1ccc(O)c(/C=N/n2cnc3ccccc32)c1	x	x	104*	x	x	-8
O=C(Nc1cccnc1)c1noc2c1CCCC2	26	2	-12	49*	1.4	-6
CCOC(=O)C1=C(COc2ccccc2)NC(=O)NC1c1ccc(C#N)cc1 (stereo not given)	x	x	x	x	1.1	x
COc1cccc(-c2nn(-c3ccccc3)cc2CO)c1	46	7	-3	62*	1.7	-2
Cn1cccc1C(=O)OCc1cc(Cl)cc2c1OCOC2	60*	9	-17	24	1.5	-4
O=C(CSc1nnc(-c2ccc3c(c2)OCCO3)o1)N1CCCC1	50*	8	4	42	1	-2
CN1C(=O)/C(=C2\SC(N3CCCCCC3)=NC2=O)c2ccccc21	x	-1	-4	x	x	0
COc1cccc(C2=CC(c3ccccc3)n3nnnc3N2)c1 (stereo not given)	26	x	x	79*	1.2	x
Cc1ccc(C(=O)Nc2cnc3ccccc3c2)cc1	x	3	8	x	x	2
COC(=O)[C@@]1(Cc2ccc(F)cc2)[C@H]2c3cc(C(=O)N4CCCC4)n(CCc4c[nH]c5cc(F)ccc45)c3C[C@H]2CN1C(=O)c1ccccc1	x	x	x	x	1.1	x
COC(=O)c1ccc(C(/C=C/[C@@H](C)C(=O)NCc2ccccc2)NC(=O)OCc2ccccc2)cc1 (stereo not given in full)	x	x	x	x	1.2	x
COc1cc(N/C=C(\C(C)=O)c2ccccc2)cc(OC)c1	x	x	-6	x	x	5
COC(=O)c1ccc(NC(=O)Cc2ccc(C)cc2)cc1	x	4	13	x	1	-3
Cn1c(SCc2ccccc2)nnc1-c1ccc2c(c1)OCO2	36	4	-13	55*	1.4	-3
SMILES	SF-1 act	Candida biofilm	CD11b adhes inh	RORa activator	MT1-MMP txn act	CD11b adhes enh
c1ccc(-c2noc(-c3ccncc3)n2)nc1	14	2	-7	35	1.1	-5
CC(C)N(C(=O)CSc1nnc(NC(=O)c2cccs2)s1)C(C)C	x	4	x	x	1.2	x
Cc1csc(NC(=O)c2cnc3ccccn3c2=O)n1	61*	-3	x	34	1.3	x
COc1ccc(-c2noc(CCC(=O)NCCCN3CCC(Cc4ccccc4)CC3)n2)cc1	-6	1	61*	18	1.2	-4
COc1ccc(C(=O)Nn2cnnc2)c(OC)c1	x	9	-5	x	1.1	4
CCCC1(C(=O)OC)C=C2C(=C(c3ccccc3)C(=O)C2C)CN1 (stereo not given)	x	x	x	x	1.2	x
O=c1c2c(nc3cc(-c4ccccc4)[nH]n13)CCC2	60*	3	6	39	1.1	-2
Cc1ccc(-c2nc(C#N)c(NCc3ccco3)o2)cc1	6	-1	2	89*	1.4	-6
FC(F)(F)c1cccnc1N1CCN(c2ncnc3nc[nH]c23)CC1	-8	29*	-2	-1	1.1	-3
Cc1ccc(-c2cnc(-c3ccncc3)o2)cc1	65*	4	30	58*	1.4	-3
O=C(Cn1ncc2c(=O)oc3ccccc3c21)N1CCC(N2CCCCC2)CC1	3	5	5	14	1.1	8
Cn1c(CN2CCCCC2)nc2cc(NC(=O)c3ccc(Cl)cc3)ccc21	x	4	x	x	1.3	x
COc1cc2cc(CN(Cc3nnnn3Cc3ccccc3)CC3CCCO3)c(=O)[nH]c2cc1OC (stereo not given)	0	11	14	-20	1	0
Cc1[nH]c2ccc(F)cc2c(=O)c1SC(F)(F)C(F)C(F)(F)F (stereo not given)	13	6	0	-16	1.2	-2
CCc1cccc2c(-c3ccccc3)c3c(nc12)OCC3	x	x	x	x	1.1	x
Nn1c(Nc2ccccc2)nc2ccccc2c1=O	-11	6	3	16	0.9	12
CCOc1ccc(-n2c(-c3ccc(OC)cc3)c[n+]3c2CCCCC3)cc1	x	x	100*	x	x	-7
CCCC[C@@H]1C[C@H]1C(NC(=O)c1cccs1)c1ccc(-c2ccccc2)cc1 (stereo not given in full)	x	x	x	x	1.3	x
Cc1nn(-c2cccc(Cl)c2)c2nc(C(F)(F)F)[nH]c(=O)c12	x	x	102*	x	x	-8
O=C(COc1ccccc1)Nc1nc(-c2ccc(S(=O)(=O)N3CCOCC3)cc2)cs1	1	3	0	-14	1	26
C/C(=N\O)c1ccc2[nH]ccc2c1	17	x	x	32	1.4	x
CCC(C)C(NC(=O)C1CCC(C)CC1)C(=O)Nc1cc(OC)ccc1OC (stereo not given)	x	x	30	x	1.2	0
COc1ccc(-c2cn3c(C)c(C(=O)NC(C)C)sc3n2)cc1	25	8	x	25	1.1	x
CC(C)(C)[Si](C)(C)c1c2c(nc3ccc(OCc4ccccc4)cc13)-c1cccc(=O)n1C2	x	x	x	x	1.1	x
O=C(CCc1ccccc1)Nc1ccc2c(c1)OCCO2	x	3	1	x	1.2	-4
COc1ccc(NC2CC(=O)N(c3ccccc3)C2=O)cc1 (stereo not given)	57*	1	6	32	1.4	-1
Cc1c(C(=O)Nc2ccccc2)sc2nc(-c3ccccc3)cn12	54*	7	-15	58*	x	0
Nc1nc(Nc2cccc(F)c2)nc2ccccc12	67*	7	8	47	1	-5
